CHO-K1 Ca antag = counter-screen for M1 antagonists: effect in parental CHO-K1 cells; inhibition, % at 3 µM; ATP-induced calcium, Fluo-8 fluorescence; 360,000 tested, 0.6% active;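 active = inhibition above a per-plate cutoff, the plate's mean sample inhibition plus 3 SD, cut at about 24% in these data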
CHO-K1 Ca ag = counter-screen for M1 agonists: effect in parental CHO-K1 cells; Fluo-8 calcium fluorescence; scaled to maximal ATP response, vehicle zero; activation, % at 3 µM; 360,000 tested, 0.48% active; AID 602248, 2012; in the data active = activation above about 15%;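 also: untransfected CHO-K1 host cells lacking M1 receptor as counterscreen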
OX1R antag-1 = antagonists of human orexin 1 receptor (OX1R). OX1R-expressing cells, FRET antagonist read-out. inhibition, % at 6.6 µM. 330,000 tested, 1.8% active; in the data active = inhibition mostly above about 38%, no sharp cut-off; inactive = mostly below about 40%
Target sequence (O43613 whole entry, looked up): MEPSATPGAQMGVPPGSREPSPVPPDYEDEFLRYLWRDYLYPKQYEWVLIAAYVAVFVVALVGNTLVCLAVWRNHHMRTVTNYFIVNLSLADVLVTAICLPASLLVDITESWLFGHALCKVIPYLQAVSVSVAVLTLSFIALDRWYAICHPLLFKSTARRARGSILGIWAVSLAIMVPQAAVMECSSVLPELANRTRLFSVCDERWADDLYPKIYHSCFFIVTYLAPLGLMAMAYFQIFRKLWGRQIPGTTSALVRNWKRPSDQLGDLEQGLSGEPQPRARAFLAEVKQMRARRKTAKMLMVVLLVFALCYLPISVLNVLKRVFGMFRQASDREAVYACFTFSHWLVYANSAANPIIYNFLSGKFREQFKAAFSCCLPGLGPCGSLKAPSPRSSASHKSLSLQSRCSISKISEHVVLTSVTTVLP
M1 PAM parental = nonselective calcium activators in parental CHO-K1 cells, primary screen, counter-screen for M1 PAM project, cell-based, Fluo-8 calcium fluorescence, full deck, 1536-well | 360,000 tested, 0.02% active | activation, % at 3 µM | ATP EC20; 0% at ATP EC20, 100% at ATP max;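 active = activation above the run cutoff, the mean activation of all test compounds plus 3 SD, cut at about 40% in these data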;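 also: peak over basal fluorescence ratio in a 140 s read after ATP addition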
CHO parental Ca = ATP-evoked calcium signal inhibitors, parental CHO, primary screen, counter-screen for OX1R antagonist project, cell-based, fluorescence, Fluo-8 calcium dye | 330,000 tested, 0.63% active | inhibition, % at 5.6 µM | parental CHO-K1, ATP-induced calcium, Fluo-8 fluorescence | AID 463079, 2010;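 active = inhibition above that plate's mean sample inhibition plus 3 SD, cut at about 26% in these data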
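test system = CHO parental line | reagent = ATP stimulus | measured by = intracellular calcium via Fluo-8 no-wash fluorescent dye | control set = ATP and no-ATP DMSO wells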
OX1R antag-2 = OX1R (HCRTR1) antagonists, primary screen, fluorescence, CHO/OX1R cells, Fluo-8 calcium, orexin A | Fluo-8 calcium fluorescence | inhibition, % at 5 µM | 330,000 tested, 0.43% active | AID 434989, 2010;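 active = inhibition above its plate's threshold, mean inhibition of all tested compounds on the plate plus 3 SD, cut at about 37% in these data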
A number is an active result; - = inactive; . = not tested or not shown. Rows were chosen to be rich in hits. Some 2.9% of all compounds tested hit in one or more screens of this group.

SMILES	CHO-K1 Ca antag	CHO-K1 Ca ag	OX1R antag-1	M1 PAM parental	CHO parental Ca	OX1R antag-2
O=C(Nc1ccc(Cl)c(C(F)(F)F)c1)NC1CC2CCCC(C1)N2Cc1ccccc1 (stereo not drawn)	.	.	-	.	37	-
COC(=O)c1ccc(OC(=O)CCc2cc(OC)c(OC)c(OC)c2)cc1	-	16.2	-	-	-	-
C=CCC[C@@H](Cc1ccc(F)cc1)C(=O)OC[C@H](C)NC(=O)[C@@H](CC=C)CC(=O)N[C@@H](CO)Cc1ccccc1	-	-	-	-	-	-
CC(C)COc1ccc(CNC(=S)NCc2ccccc2)cc1	-	-	-	-	-	-
CC[C@@H](C(=O)[C@@H](C)[C@@H](O)[C@H](C)CCc1ccc(C)c(O)c1C(=O)O)[C@H]1O[C@](CC)([C@H]2CC[C@](O)(CC)[C@H](C)O2)C[C@@H]1C	-	26	-	-	39	40
Cc1ccc(-n2nnnc2-c2cnc(-c3cccnc3)nc2C(F)(F)F)cc1	-	-	-	-	-	-
CCOC(=O)c1cc2c(=O)n3ccccc3nc2n(Cc2ccco2)c1=NC(=O)c1ccccc1OCC	-	-	38	-	-	-
Cc1c(NC(=O)C2CCCN2S(=O)(=O)c2cccc3nsnc23)cccc1C(=O)O (stereo not drawn)	-	-	48.2	-	-	-
O=C(C1CCN(S(=O)(=O)c2cccc3nsnc23)CC1)N1CCCCC1	-	-	44	-	-	-
CCOC(=O)/C(C#N)=C/Nc1ccccc1OC(F)(F)F	-	-	-	-	45.5	-
Cc1cc([N+](=O)[O-])nn1CC(=O)Nc1cc(F)ccc1F	-	16	-	-	-	-
CCCn1c(=O)c(C(=O)NNC(=O)c2ccccc2[N+](=O)[O-])c(O)c2ccccc21	-	-	-	-	-	-
NC(=O)c1ccc[n+]([C@H]2O[C@@H](COP(=O)([O-])OP(=O)(O)OC[C@H]3O[C@@H](n4cnc5c(N)ncnc54)[C@H](O)[C@@H]3O)[C@H](O)[C@@H]2O)c1	-	26.6	-	-	-	-
COc1cccc2c1-c1c(C(=O)O)cccc1C2=O	-	-	-	-	-	-
O=c1[nH]c(CSc2ncccn2)nc2c1cnn2-c1ccccc1	-	-	-	-	-	-
Cc1ccc2nc(SCC(=O)c3ccc(Cl)s3)[nH]c2c1	-	-	56	-	-	-
O=C(COc1ccc2ccccc2c1Br)Nc1ncn[nH]1	-	19	-	-	-	-
Cc1ccc2nc(SCC(=O)NC3CCCc4ccccc43)[nH]c2c1 (stereo not drawn)	-	-	73	-	-	-
Cc1ccc(NC2CCCN(C(=O)c3cc4ncccn4n3)C2)cc1C (stereo not drawn)	-	-	-	-	-	-
COc1ccc(CCn2c(=N)c(C(=O)NCCN3CCOCC3)cc3c(=O)n4cccc(C)c4nc32)cc1OC	-	-	-	-	-	-
Cc1noc(C)c1S(=O)(=O)Nc1ccc2c(c1)CC(=O)N([C@H](C)CO)C[C@H](C)[C@@H](CN(C)CC1CC1)O2	-	-	-	-	-	-
Cc1ccc(S(=O)(=O)N2Cc3ccccc3CC2C(=O)NC(C)(C)C)cc1 (stereo not drawn)	-	-	27.2	-	-	-
Nc1nonc1-n1nnc(C(=O)N/N=C/c2cc(Br)cs2)c1-c1ccccc1	-	-	51	-	-	-
COc1ccc2ccccc2c1CNC(C)c1ccccc1 (stereo not drawn)	-	-	-	-	-	-
Cc1c(NC(=O)c2ccc(=O)oc2)c(=O)n(-c2ccccc2)n1C	-	-	76.5	-	-	-
SMILES	CHO-K1 Ca antag	CHO-K1 Ca ag	OX1R antag-1	M1 PAM parental	CHO parental Ca	OX1R antag-2
O=C(Nc1ccc(F)cc1)C1CCN(c2ncnc3c2nc2n3CCCCC2)CC1	-	-	-	-	64.6	-
Cc1c(NC(=O)C(C)OC(=O)Cc2ccc(F)cc2)c(=O)n(-c2ccccc2)n1C (stereo not drawn)	24.7	-	-	-	-	-
NC(=O)c1c(NC(=O)c2ccc([N+](=O)[O-])o2)sc2c1CCCC2	-	-	-	-	-	-
CC(C)COc1ccc(/C(=N/O)c2ccccc2)cc1	-	-	-	-	33	-
O=c1cc(CCl)nc2sc3ccccc3n12	-	-	-	-	-	-
COc1ccc(-c2cn(Cc3ccc(C(=O)NCc4ccc(C)cc4)cc3)c(C(C)N)n2)cc1 (stereo not drawn)	-	-	-	-	-	-
O=C(N/N=C/c1cc(Cl)ccc1O)C(=O)Nc1ccccc1OC(F)(F)C(F)F	-	-	69.1	-	-	-

High-throughput results (PubChem)
